ChEMBL document CHEMBL1148762, “Lysosome and HER3 (ErbB3) selective anticancer agent kahalalide F: semisynthetic modifications and antifungal lead-exploration studies” (J Med Chem, 2007)
Values after ≈ are worked out from the molar mass of the structure shown.

Key:
[1] = tested on: Mycobacterium tuberculosis; assay: Antibacterial activity against Mycobacterium tuberculosis H37Rv at 16 ug/mL by micro plate alamar blue assay; type: functional
Method in brief: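 M. tuberculosis H37Rv ATCC 27294 grown in BACTEC 12B medium; microplate Alamar blue assay (MABA). Primary screen at a single concentration of 16 µg/mL, read as percent inhibition.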

[2] = tested on: Candida albicans; assay: Antimicrobial activity against Candida albicans ATCC 90028; type: functional, organism-based
[3] = tested on: Fusarium oxysporum; assay: Antimicrobial activity against Fusarium oxysporum at 0.3 uM after 48 hrs by microtiter assay; type: functional
Method in brief: (§1)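 96-well microdilution broth assay with conidia (3 × 10^5 conidia/mL, harvested from 7-day PDA cultures and filtered) against F. oxysporum, F. proliferatum and F. solani at 0.3, 3 and 30 µM. Plates were held at 24 ± 1 °C under a 12 h photoperiod. Growth was read at 620 nm at 24, 48 and 72 h and reported as percent inhibition from mean absorbance with standard error.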

[4] = tested on: Fusarium solani; assay: Antimicrobial activity against Fusarium solani at 30 uM after 72 hrs by microtiter assay; type: functional; method in brief: as §1
[5] = tested on: Fusarium solani; assay: Antimicrobial activity against Fusarium solani at 0.3 uM after 48 hrs by microtiter assay; type: functional; method in brief: as §1
[6] = tested on: Fusarium solani; assay: Antimicrobial activity against Fusarium solani at 30 uM after 48 hrs by microtiter assay; type: functional; method in brief: as §1
[7] = tested on: Fusarium oxysporum; assay: Antimicrobial activity against Fusarium oxysporum at 30 uM after 48 hrs by microtiter assay; type: functional; method in brief: as §1
[8] = tested on: Fusarium oxysporum; assay: Antimicrobial activity against Fusarium oxysporum at 3 uM after 72 hrs by microtiter assay; type: functional; method in brief: as §1
[9] = tested on: Fusarium proliferatum; assay: Antimicrobial activity against Fusarium proliferatum at 30 uM after 72 hrs by microtiter assay; type: functional; method in brief: as §1
[10] = tested on: Fusarium proliferatum; assay: Antimicrobial activity against Fusarium proliferatum at 3 uM after 48 hrs by microtiter assay; type: functional; method in brief: as §1
[11] = tested on: Mycobacterium tuberculosis; assay: Antibacterial activity against Mycobacterium tuberculosis H37Rv by micro plate alamar blue assay; type: functional
[12] = tested on: Fusarium proliferatum; assay: Antimicrobial activity against Fusarium proliferatum at 0.3 uM after 48 hrs by microtiter assay; type: functional; method in brief: as §1
[13] = tested on: Fusarium proliferatum; assay: Antimicrobial activity against Fusarium proliferatum at 0.3 uM after 72 hrs by microtiter assay; type: functional; method in brief: as §1
[14] = tested on: Fusarium oxysporum; assay: Antimicrobial activity against Fusarium oxysporum at 3 uM after 48 hrs by microtiter assay; type: functional; method in brief: as §1
[15] = tested on: Fusarium solani; assay: Antimicrobial activity against Fusarium solani at 3 uM after 72 hrs by microtiter assay; type: functional; method in brief: as §1
[16] = tested on: Cryptococcus neoformans; assay: Antimicrobial activity against Cryptococcus neoformans ATCC 90113; type: functional, organism-based
[17] = tested on: Fusarium proliferatum; assay: Antimicrobial activity against Fusarium proliferatum at 30 uM after 48 hrs by microtiter assay; type: functional; method in brief: as §1
[18] = tested on: Aspergillus fumigatus; assay: Antimicrobial activity against Aspergillus fumigatus ATCC 90906; type: functional, organism-based
[19] = tested on: Fusarium solani; assay: Antimicrobial activity against Fusarium solani at 3 uM after 48 hrs by microtiter assay; type: functional; method in brief: as §1
[20] = tested on: Mycobacterium intracellulare; assay: Antimicrobial activity against Mycobacterium intracellular ATCC 23068; type: functional, organism-based
[21] = tested on: Fusarium oxysporum; assay: Antimicrobial activity against Fusarium oxysporum at 0.3 uM after 72 hrs by microtiter assay; type: functional; method in brief: as §1
[22] = tested on: Fusarium solani; assay: Antimicrobial activity against Fusarium solani at 0.3 uM after 72 hrs by microtiter assay; type: functional; method in brief: as §1
[23] = tested on: Fusarium oxysporum; assay: Antimicrobial activity against Fusarium oxysporum at 30 uM after 72 hrs by microtiter assay; type: functional; method in brief: as §1
[24] = tested on: Leishmania donovani; assay: Antiparasitic activity against Leishmania donovani; type: functional, organism-based
[25] = tested on: Fusarium proliferatum; assay: Antimicrobial activity against Fusarium proliferatum at 3 uM after 72 hrs by microtiter assay; type: functional; method in brief: as §1

For `C/C=C1\NC(=O)[C@H](Cc2ccccc2)NC(=O)[C@@H](C(C)C)NC(=O)[C@@H]([C@@H](C)CC)NC(=O)[C@H](NC(=O)[C@H](NC(=O)[C@H](CCCNCCCCCC)NC(=O)[C@H]2CCCN2C(=O)[C@H](NC(=O)[C@@H](NC(=O)[C@@H](NC(=O)[C@H](NC(=O)CCCC(C)C)C(C)C)[C@@H](C)O)C(C)C)C(C)C)[C@@H](C)CC)[C@@H](C)OC(=O)[C@H](C(C)C)NC1=O`, the inhibition at 16 µg/mL [1] was 88%, the MFC [2] was 20 µM (≈ 31.2 µg/mL) and the MIC [2] was 20 µM (≈ 31.2 µg/mL). It also gave an inhibition at 0.3 µM [3] of 0%, an inhibition at 30 µM [4] of 94.7% and an inhibition at 0.3 µM [5] of 0%. The inhibition at 30 µM [6] was 94.3%, the inhibition at 30 µM [7] was 93.6% and the inhibition at 3 µM [8] was 0%. It also gave an inhibition at 30 µM [9] of 92.8%, an inhibition at 3 µM [10] of 0% and an MIC [11] greater than 16 µg/mL. For the same compound, the inhibition at 0.3 µM [12] was 0%, the inhibition at 0.3 µM [13] was 0% and the inhibition at 3 µM [14] was 0%. For the same compound, the inhibition at 3 µM [15] was 0%, the MFC [16] was 10 µM (≈ 15.6 µg/mL) and the MIC [16] was 5 µM (≈ 7.81 µg/mL). For the same compound, the inhibition at 30 µM [17] was 95.3%, the MFC [18] was 20 µM (≈ 31.2 µg/mL) and the MIC [18] was 10 µM (≈ 15.6 µg/mL). It also gave an inhibition at 3 µM [19] of 0%, an MBC [20] greater than 20 µM and an MIC [20] greater than 20 µM. The inhibition at 0.3 µM [21] was 0%, the inhibition at 0.3 µM [22] was 0% and the inhibition at 30 µM [23] was 89%. It also gave an IC90 [24] of 34 µg/mL (≈ 21.8 µM) and an inhibition at 3 µM [25] of 0%.
